Measurements taken from ChEMBL document CHEMBL4414545, “Beta-Glucuronidase Catalyzes Deconjugation and Activation of Curcumin-Glucuronide in Bone” (J Nat Prod, 2019).

Legend:
[1] = Drug concentration in C3H/HeJ mouse exhibiting decrease in GUSB activity assessed as level of aglycone curcumin in bone marrow at 500 mg/kg administered via oral gavage measured after 30 mins by LC-MS analysis; assay type: ADME, organism-based; conditions: in vivo, 0.5 h, read-out: Ct
In short: (§1)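 Oral gavage of curcumin, 500 mg/kg in DMSO, to C57BL/6J or C3H/HeJ mice, n=3–4/group. Serum and marrow were taken 30 min post-dose. Marrow pellets from leg centrifugation were resuspended in 50 mM sodium acetate pH 5 and kept 2 h on ice; supernatants were used. Aglycone curcumin and curcumin-glucuronide were quantified by LC/MS, with marrow values adjusted to pellet volume.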

[2] = Drug metabolism in C3H/HeJ mouse exhibiting decrease in GUSB activity assessed as level of curcumin-glucuronide in bone marrow at 500 mg/kg administered via oral gavage measured after 30 mins by LC-MS analysis; assay type: ADME, organism-based; conditions: read-out: Ct, in vivo, 0.5 h; in short: as §1
[3] = test system: RAW264.7; test: Inhibition of RANKL-induced osteoclastogenesis in murine RAW264.7 cells assessed as formation of TRAP positive multinucleated osteoclasts pretreated for 4 hrs followed by RANKL addition measured after 72 hrs; assay type: functional, cell-based; conditions: Mus musculus
In short: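 RAW 264.7 cells, used within 10 passages, were seeded at 5×10^3/well in DMEM with 10% FBS and allowed to adhere overnight at 37°C. Cells were pretreated 4 h with aglycone curcumin or curcumin-glucuronide, then given RANKL (50 ng/mL final) for 72 h. TRAP-positive multinucleated osteoclasts were counted, n=4/group.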

[4] = test system: RAW264.7; test: Cytotoxicity against murine RAW264.7 cells assessed as effect on cell viability at 3 uM; assay type: cell-based; conditions: mouse, raw264.7, 3 µM
[5] = Half-life in C57BL/6J mouse serum at 500 mg/kg administered via oral gavage measured after 30 mins by LC-MS analysis; assay type: ADME, organism-based; conditions: in vivo, 0.5 h
In short: (§2)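 Female 4-week C57BL/6J mice given a single oral gavage of curcumin, 500 mg/kg in DMSO. Serum and bone marrow were collected under isoflurane at the indicated times up to 48 h, n=4/group. Total curcumin (aglycone plus glucuronide) was measured by LC/MS with d6-curcumin standards. PK parameters came from noncompartmental analysis after extravascular dosing.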

[6] = Half-life in C57BL/6J mouse bone marrow at 500 mg/kg administered via oral gavage measured after 30 mins by LC-MS analysis; assay type: ADME, organism-based; conditions: in vivo, 0.5 h; in short: as §2
[7] = Tmax in C57BL/6J mouse serum at 500 mg/kg administered via oral gavage measured after 30 mins by LC-MS analysis; assay type: ADME, organism-based; in short: as §2
[8] = Tmax in C57BL/6J mouse bone marrow at 500 mg/kg administered via oral gavage measured after 30 mins by LC-MS analysis; assay type: ADME, organism-based; in short: as §2
[9] = Cmax in C57BL/6J mouse serum at 500 mg/kg administered via oral gavage measured after 30 mins by LC-MS analysis; assay type: ADME, organism-based; design: dose 500 mg/kg, route oral; in short: as §2
[10] = Cmax in C57BL/6J mouse bone marrow at 500 mg/kg administered via oral gavage measured after 30 mins by LC-MS analysis; assay type: ADME, organism-based; design: dose 500 mg/kg, route oral; in short: as §2
[11] = AUC (0 to 48 hrs) in C57BL/6J mouse serum at 500 mg/kg administered via oral gavage measured after 30 mins by LC-MS analysis; assay type: ADME, organism-based; design: time < 48 hr, dose 500 mg/kg, route oral; in short: as §2
[12] = AUC (0 to 48 hrs) in C57BL/6J mouse bone marrow at 500 mg/kg administered via oral gavage measured after 30 mins by LC-MS analysis; assay type: ADME, organism-based; design: time < 48 hr, dose 500 mg/kg, route oral; in short: as §2
[13] = AUC (0 to infinity) in C57BL/6J mouse serum at 500 mg/kg administered via oral gavage measured after 30 mins by LC-MS analysis; assay type: ADME, organism-based; design: dose 500 mg/kg, route oral, time infinity; in short: as §2
[14] = AUC (0 to infinity) in C57BL/6J mouse bone marrow at 500 mg/kg administered via oral gavage measured after 30 mins by LC-MS analysis; assay type: ADME, organism-based; design: dose 500 mg/kg, route oral, time infinity; in short: as §2
[15] = Ratio of AUC (0 to 48 hrs) in C57BL/6J mouse serum to AUC (0 to 48 hrs) in C57BL/6J mouse bone marrow at 500 mg/kg administered via oral gavage; assay type: ADME, organism-based; conditions: in vivo
[16] = Ratio of AUC (0 to infinity) in C57BL/6J mouse serum to AUC (0 to infinity) in C57BL/6J mouse bone marrow at 500 mg/kg administered via oral gavage; assay type: ADME, organism-based; conditions: in vivo
[17] = Ratio of drug concentration in C57BL/6J mouse bone marrow to drug concentration in C57BL/6J mouse serum; assay type: ADME
[18] = Prodrug conversion in C57BL/6J mouse serum assessed as effect on aglycone curcumin level at 500 mg/kg administered via oral gavage incubated for 30 mins followed by resuspension in sodium acetate buffer at pH 5 measured after 2 hrs in presence of saccharolactone by LC-MS analysis; assay type: ADME, organism-based; conditions: in vivo, pH 5, 500 mg/kg
[19] = Prodrug conversion in C57BL/6J mouse bone marrow assessed as beta-glucuronidase mediated effect on aglycone curcumin level at 500 mg/kg administered via oral gavage incubated for 30 mins followed by resuspension in sodium acetate buffer at pH 5 measured after 2 hrs in presence of saccharolactone by LC-MS analysis; assay type: ADME, organism-based; conditions: in vivo, pH 5, 500 mg/kg
In short: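 C57BL/6J mice were gavaged with curcumin at 500 mg/kg, and marrow was harvested 30 min later. Marrow was resuspended in 50 mM sodium acetate pH 5 with or without 10 mM saccharolactone, or mice received saccharolactone 1 g/kg ip in saline 1 h before curcumin. Suspensions were kept 2 h on ice, and aglycone curcumin (% of total) was measured by LC/MS, n=3–4/group.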

[20] = Drug metabolism in C57BL/6J mouse assessed as level of curcumin-glucuronide in serum at 500 mg/kg administered via oral gavage measured after 30 mins by LC-MS analysis; assay type: ADME, organism-based; conditions: in vivo, 0.5 h, read-out: Ct; in short: as §1
[21] = Drug metabolism in C57BL/6J mouse assessed as level of curcumin-glucuronide in bone marrow at 500 mg/kg administered via oral gavage measured after 30 mins by LC-MS analysis; assay type: ADME, organism-based; conditions: in vivo, 0.5 h, read-out: Ct; in short: as §1
[22] = Drug concentration in C57BL/6J mouse assessed as level of aglycone curcumin in serum at 500 mg/kg administered via oral gavage measured after 30 mins by LC-MS analysis; assay type: ADME, organism-based; conditions: in vivo, 0.5 h, read-out: Ct; in short: as §1
[23] = Drug concentration in C57BL/6J mouse assessed as level of aglycone curcumin in bone marrow at 500 mg/kg administered via oral gavage measured after 30 mins by LC-MS analysis; assay type: ADME, organism-based; conditions: in vivo, 0.5 h, read-out: Ct; in short: as §1
[24] = Drug metabolism in C3H/HeJ mouse exhibiting decrease in GUSB activity assessed as level of curcumin-glucuronide in serum at 500 mg/kg administered via oral gavage measured after 30 mins by LC-MS analysis; assay type: ADME, organism-based; conditions: in vivo, 0.5 h, read-out: Ct; in short: as §1
[25] = Drug metabolism in C57BL/6J mouse assessed as level of curcumin-glucuronide in serum at 100 mg/kg, ip measured after 20 mins by LC-MS analysis; assay type: ADME, organism-based; conditions: in vivo, read-out: Ct
In short: (§3)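 Curcumin at 100 mg/kg in DMSO was given ip to 15-week C57BL/6J, C3H/HeJ or mps/mps (GUSB-null) mice, n=3–4/group. Serum and marrow were harvested 20 min later. Marrow was resuspended in 50 mM sodium acetate pH 5 for 2 h on ice. Aglycone and glucuronidated curcumin were measured by LC/MS, with marrow values corrected to the original pellet volume.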

[26] = Drug metabolism in C57BL/6J mouse assessed as level of curcumin-glucuronide in bone marrow at 100 mg/kg, ip measured after 20 mins by LC-MS analysis; assay type: ADME, organism-based; conditions: in vivo, read-out: Ct; in short: as §3
[27] = Drug concentration in C57BL/6J mouse assessed as level of aglycone curcumin in serum at 100 mg/kg, ip measured after 20 mins by LC-MS analysis; assay type: ADME, organism-based; conditions: in vivo, read-out: Ct; in short: as §3
[28] = Drug concentration in C57BL/6J mouse assessed as level of aglycone curcumin in bone marrow at 100 mg/kg, ip measured after 20 mins by LC-MS analysis; assay type: ADME, organism-based; conditions: in vivo, read-out: Ct; in short: as §3
[29] = Drug metabolism in C3H/HeJ mouse exhibiting decrease in GUSB activity assessed as level of curcumin-glucuronide in serum at 100 mg/kg, ip measured after 20 mins by LC-MS analysis; assay type: ADME, organism-based; conditions: in vivo, read-out: Ct; in short: as §3
[30] = Drug concentration in C3H/HeJ mouse exhibiting decrease in GUSB activity assessed as level of aglycone curcumin in serum at 100 mg/kg, ip measured after 20 mins by LC-MS analysis; assay type: ADME, organism-based; conditions: in vivo, read-out: Ct; in short: as §3
[31] = Drug concentration in C3H/HeJ mouse exhibiting decrease in GUSB activity assessed as level of curcumin-glucuronide in bone marrow at 100 mg/kg, ip measured after 20 mins by LC-MS analysis; assay type: ADME, organism-based; conditions: in vivo, read-out: Ct; in short: as §3
[32] = Drug concentration in C3H/HeJ mouse exhibiting decrease in GUSB activity assessed as level of aglycone curcumin in bone marrow at 100 mg/kg, ip measured after 20 mins by LC-MS analysis; assay type: ADME, organism-based; conditions: in vivo, read-out: Ct; in short: as §3
[33] = Drug metabolism in mps/mps mutant mouse assessed as level of curcumin-glucuronide in serum at 100 mg/kg, ip measured after 20 mins by LC-MS analysis; assay type: ADME, organism-based; conditions: in vivo, read-out: Ct; in short: as §3
[34] = Drug concentration in mps/mps mutant mouse assessed as level of aglycone curcumin in serum at 100 mg/kg, ip measured after 20 mins by LC-MS analysis; assay type: ADME, organism-based; conditions: in vivo, read-out: Ct; in short: as §3
[35] = Drug concentration in mps/mps mutant mouse assessed as level of aglycone curcumin in bone marrow at 100 mg/kg, ip measured after 20 mins by LC-MS analysis; assay type: ADME, organism-based; conditions: in vivo, read-out: Ct; in short: as §3

COc1cc(/C=C/C(=O)CC(=O)/C=C/c2ccc(O)c(OC)c2)ccc1O [CURCUMIN]
concentration [1]: 470 nM
concentration [2]: 1190 nM
IC50 [3]: 3 µM
Activity [4]: Non-Toxic
t1/2 [5]: 264 min
t1/2 [6]: 468 min
Tmax [7]: 30 min
Tmax [8]: 30 min
Cmax [9]: 106000 nM
Cmax [10]: 5900 nM
AUC(0-t) at 48 h [11]: 487 µM·h
AUC(0-t) at 48 h [12]: 48 µM·h
AUC(0-inf) [13]: 488 µM·h
AUC(0-inf) [14]: 48.3 µM·h
Ratio [15]: 10
Ratio [16]: 10
Kp [17]: 3
Drug metabolism [18]: Metabolite_Detected
Drug metabolism [19]: Metabolite_Detected
concentration [20]: 82700 nM
concentration [21]: 360 nM
concentration [22]: 170 nM
concentration [23]: 1140 nM
concentration [24]: 80000 nM
concentration [25]: 92700 nM
concentration [26]: 1300 nM
concentration [27]: 7200 nM
concentration [28]: 1900 nM
concentration [29]: 92100 nM
concentration [30]: 2800 nM
concentration [31]: 2700 nM
concentration [32]: 500 nM
concentration [33]: 151000 nM
concentration [34]: 22800 nM
concentration [35]: 400 nM
